The record followed here is the EternaBench riboswitch data.

The series relates to MS2 coat protein. Kind of series: apparent Kd, MS2 coat protein; higher = weaker binding; RNA-MaP array; FMN 200 µM where present. The essentials: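 On Illumina sequencing-chip clusters, designs were transcribed by stalled E. coli RNA polymerase and titrated with SNAP-549-labelled MS2 coat protein (0.7 or 1.5 nM, doubling to 3 µM), without and then with constant ligand, in 100 mM Tris-HCl pH 7.5, 80 mM KCl, 4 mM MgCl2, BSA, DTT, yeast tRNA and Tween-20. Apparent Kd is the median of filtered per-cluster curve fits to green signal normalised to red-channel RNA signal and control-cluster median Fmax.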

The mark [1] stands for this setting: designed as: ON switch for flavin mononucleotide, no ligand.
Setting [2] is: ligand present: flavin mononucleotide, designed as: ON switch for flavin mononucleotide.
The mark [3] stands for this setting: designed as: OFF switch for flavin mononucleotide, no ligand.
The mark [4] stands for this setting: ligand present: flavin mononucleotide, designed as: OFF switch for flavin mononucleotide.

By apparent Kd is commonly meant the concentration giving half-maximal binding under the conditions of the assay. On to “CGCUACAGCCAGAAGGACAUGAGGAUCACCCAUGUAGGAUAUGGGAGACGAGGUCCAGUGUAGAGAAACUACGCUACUGUAGCG”, for which the “apparent Kd” value runs as follows: under setting [1], 292 nM; under setting [2], 151 nM. Take “ACGACGAAAAUCGAACGAUGUAGCAGAAGGACAUGAGGAUCACCCAUGUAAAAUGUAACAGCCAUGUAGGAUAUGCUACAUCGA”: the “apparent Kd” value is, setting by setting: under setting [3], 40.9 nM; under setting [4], 272 nM. For the sequence “CUGUUAUAGAUCCAGAAUUACAACAUGAGGAUCACCCAUGUGCAGGAUAUCGGGUUGAUAGGCGCCGAGAAGGGUAUAGUCACG”, the “apparent Kd” value is 60.2 nM under setting [3] and 61.6 nM under setting [4]. In the same order, the values of “AAAAGAUAAGCAGGAUAUCGAACAACUCAUGGGCUAUGCCAUCCGCACAUGAGGAUCACCCAUGUCGAGAAGGGCUAAGAGUAG” are 9.82 nM and 25.8 nM. For the sequence “GUAGCAUACCGAGGAUAUUCAUACGGGAAACCGACAUGAGGAUCACCCAUGUGGCGAAAGCCUUGGGAGAAGGCGGAAUGCUAC”, the “apparent Kd” value by setting is: under setting [1], 691 nM; under setting [2], 24.8 nM. On to “AAAACGGCACGUCCCGUGCCAACUACAGAAGGCCAACAUGAGGAUCACCCAUGUACAAACUAGAUGGAGGAUAUGUAGGUUCUA”, for which the “apparent Kd” value came to 6.19 nM under setting [1] and 4.24 nM under setting [2]. “UUAUAAAGAGUGAGGAUAUGCUGGUCCAUGGAUCAGCAGAAGGCACAUGAGGAUCACCCAUGUAAAAUAAUAUU”: the “apparent Kd” value runs as follows: under setting [3], 18.3 nM; under setting [4], 37.6 nM.

As to “GAACUGAAGCAUGGCUUUAGUCGUACAUGAGGAUCACCCAUGUAGGAUAUGGUAGGCAUAGCUUACUAGAAGGAUAGAGUGAUC”, the “apparent Kd” value is 187 nM under setting [3] and 63.4 nM under setting [4]. With “GUCGGAAACGACAAAGUAGCAUAGGAGGAUAUUCAUUAAAACAUGAGGAUCACCCAUGUAAAUUGGGAGAAGGCCUAUGCUACA”, the “apparent Kd” value under setting [1] was found to be 17.8 nM and the “apparent Kd” value under setting [2] was 5.26 nM. In the case of “AAAUGCCUGUCGAUGCUCGACAUGAGGAUCACCCAUGUAUAGCAGGAUAUGCAGAACUGACUCGUGCAGAAGGGCUAUACCUAC”, the “apparent Kd” value runs as follows: under setting [3], 17.8 nM; under setting [4], 37.4 nM. “CCGAAUGUCACAGGAUAUGGUCCGGGCACGCGACCAGAAGGGUGAUCUCACAUGAGGAUCACCCAUGUGCAGUUGUUAAGCUGC”: the “apparent Kd” value reads like this: under setting [1], 23.8 nM; under setting [2], 106 nM. Consider “AAGAGCGAUUCUCCCUUCCUACAUGAGGAUCACCCAUGUACGAGAAGGCGCCGUGUAUACCACGGUGAGGAUAUCGUACGUUAC”, for which the “apparent Kd” value runs as follows: under setting [3], 5.23 nM; under setting [4], 10.3 nM. Regarding “GGUCUGAUAUGAGGAUAUGCUCAGGAAUACUGAGCAGAAGGCAUGUGAAUACAUGAGGAUCACCCAUGUGAUCAAUACAGACCA”, the “apparent Kd” value came to 140 nM under setting [1] and 26 nM under setting [2]. As for “GUCAGCUCGUGAGGAUAUACACCACUGCUUCGGCAGUGUAUUAAGAUCACAUGAGGAUCACCCAUGUAGAAGGCACGAGCUGAU”, the “apparent Kd” value under setting [3] amounted to 14.5 nM and the “apparent Kd” value under setting [4] was determined as 255 nM. In the same order, the values of “GGUCGAAAGUAAGGAUAUGCCUAGGAAACCUAGGCAGAAGGUACAUGAGGAUCACCCAUGUUAACGCAAAGCGAAUAAACGACC” are 18.6 nM and 27.4 nM. On the same counts, the results for “UGCUGACGAGGAUAUACAUGAGGAUCACCCAUGUUGGUCAAGCGACGAUAGUCGCAAUGUAGAAGGCGUCAGCU” are 483 nM and 208 nM. Turning to “CCUCGCUGUUAGAAGGCACCUUCGGCUUUGGCUUUUGGAGUUGGGCGAUGGUGAGGAUAUAACAUGAGGAUCACCCAUGUUCAA”, under setting [4], the “apparent Kd” value is 65.1 nM. In the case of “GUAGCAUACCGAGGAUAUUCAUACCGUAAUCGGACAUGAGGAUCACCCAUGUGGCGAAAGCCUUGGGAGAAGGCGGAAUGCUAC”, the “apparent Kd” value is, setting by setting: under setting [1], 630 nM; under setting [2], 27.6 nM. As for “UUAUGCUGAGAGAAGGUUCAAACUACAUAUUGCGCACAUGAGGAUCACCCAUGUUGGUGAAUAAGAAAGGAUAUUUUACUGUAU”, the “apparent Kd” value by setting is: under setting [3], 63.2 nM; under setting [4], 43.1 nM.

Regarding “ACAGCGAUGGUUAGGAUAUCCACGAGUACUUCGUCGGAGAAGGAACAUGAGGAUCACCCAUGUAGAUCCCAGGG”, the “apparent Kd” value reads like this: under setting [3], 146 nM; under setting [4], 319 nM. Turning to “UUGGACGUCGUAGGAUAUGUAGGAUAUUCCUACAUGAGGAUCACCCAUGUUGACAUGGAAGAAGGACAGAAGCACGAUGUCCAU”, the “apparent Kd” value runs as follows: under setting [1], 199 nM; under setting [2], 5.35 nM. On the same counts, the results for “GGUACCUUCACAGGAUAUGCUAUCCUUUGGGUAGCAGAAGGGUGAUACAUGAGGAUCACCCAUGUGGUGCCAGGGCGUGAGCCC” are 1090 nM and 305 nM. Regarding “CGGGCGAGAGGAUAUACAUGAGGAUCACCCAUGUGUUUCCAGGCGGUAGCUGUCACGUGUAGAAGGUUUUCCGG”, the “apparent Kd” value reads like this: under setting [3], 18.4 nM; under setting [4], 17.7 nM. In the case of “CCCAUCGCAUGAGGAUAUGCUCCGGUUUCCGGAGCAGAAGGCAUGUCAUAAGACAUGAGGAUCACCCAUGUAGUUAAGAUGGGA”, the “apparent Kd” value under setting [1] worked out at 529 nM and the “apparent Kd” value under setting [2] was found to be 30.4 nM.

As for “GUAUAUAUUACAUGAGGAUCACCCAUGUCAGAACGGGUAAUCAGAAGGUACUAUUAGAGAAAGAGUAAGGAUAUGAUUAUAUAC”, the “apparent Kd” value stood at 329 nM under setting [1] and 33.9 nM under setting [2]. Regarding “AAUAUUAAGUAGAAGGUAGAUAUUAUUUUAUUCAUGUUUACAUGAGGAUCACCCAUGUAUAAGUCUAAGGAUAUACAUCGAUAG”, the “apparent Kd” value by setting is: under setting [3], 14.9 nM; under setting [4], 9.93 nM. Consider “UUACCUCAUGAGAAGGACAUGAGGAUCACCCAUGUAGGAUAUCGUGGGAGACAGGUAUUGAAUCUUCGGAUUCAAUACCUGUCU”, for which the “apparent Kd” value by setting is: under setting [1], 418 nM; under setting [2], 25.5 nM.

As for “AACAUGAGGAUCACCCAUGUCCCACCAGAAGGCUGGCGGUCAUGGGAAAGGCCACGACAAAUAACAGAGGAUAUGGUGAAUGCA”, the “apparent Kd” value was found to be 168 nM under setting [1] and 33.2 nM under setting [2]. Take “CAUAUGUCAGGAUAUUAUCUCAAGGUAUUCGUUACUAACGAUAAGAAGGGACAUGAGGAUCACCCAUGUGCCGC”: the “apparent Kd” value reads like this: under setting [3], 18.4 nM; under setting [4], 24.2 nM. Regarding “AGUGUUGGAGGAUAUACAUGAGGAUCACCCAUGUACAUCACACAGUAUAUCAAACCAUGUAGAAGGCCAAUACA”, the “apparent Kd” value reads like this: under setting [3], 18.2 nM; under setting [4], 36.4 nM. “UCGUGCCGGGUCACGAUUGACCCACAUGAGGAUCACCCAUGUAGAAGGACCAGCGUCGGCCCUUGGUAGGAUAUACAUGAGCUC”: the “apparent Kd” value under setting [3] was 94.8 nM and the “apparent Kd” value under setting [4] was determined as 114 nM. In the same order, the values of “UAAAUUUACAAGAAGGCUAACAUGAGGAUCACCCAUGUUGUACAUGGAUAUAGAGGAUAUUGCUAAUAAUUAUUUAUCAUAAUU” are 24.2 nM and 19.5 nM. In the same order, the values of “GUCAGCAAAUAAGGAUAUACAUCACUGCUUCGGCAGUGUAUUAAGAUCACAUGAGGAUCACCCAUGUAGAAGGUAUAAGCUGAU” are 8.12 nM and 29.4 nM. With “UGGUACUAGGGAGGAUAUGGGAAGGUACAUGAGGAUCACCCAUGUUUAAGAAUGCCGAGAGGCAACUAGAAGGCCCUAGUACCU”, the “apparent Kd” value reads like this: under setting [1], 204 nM; under setting [2], 13.6 nM. Turning to “GCAUCUCUAUUAGAACCGAUACGAACAUGAGGAUCACCCAUGUAGGAUAUGCUAAAAGUUGUGUUGCAGAAGGACAUUUAAUGC”, the “apparent Kd” value is, setting by setting: under setting [3], 9.49 nM; under setting [4], 8.64 nM. On to “UACUAUAAGGAGGAUAUCGUAUCGGAGACGAUACGAGAAGGCUUAACAUGAGGAUCACCCAUGUUCUUCAAUAU”, for which the “apparent Kd” value runs as follows: under setting [3], 15.3 nM; under setting [4], 18.3 nM.
